One may read the pIC50 as the negative decadic logarithm of the IC50, by convention in mol/L.

From ChEMBL document CHEMBL2086333, “Albopunctatone, an antiplasmodial anthrone-anthraquinone from the Australian ascidian Didemnum albopunctatum” (J Nat Prod, 2012) come the findings set out here.

pIC50: −log10 of the molar value. Calls of active or inactive are those of the source. The calls are words filed in the database; no cut-off is given here.

Series [1] concerns Plasmodium falciparum. Nature of the series: Antimalarial activity against chloroquine-sensitive Plasmodium falciparum 3D7 assessed as reduction in parasite replication incubated for 72 hrs. The note with it: 3D7, 72 h.
For series [2], the system named is PANC-1. Nature of the series: Growth inhibition of human PANC1 cells at 20 uM incubated for 72 hrs by resazurin dye reduction assay. The series is classed as functional. The conditions noted are these: PANC-1, 72 h, read-out: GI. (Resazurin is reduced to fluorescent resorufin, in cell work by metabolically active cells.)
The subject of series [3] is BXPC-3. Put plainly: Growth inhibition of human BxPC3 cells at 20 uM incubated for 72 hrs by resazurin dye reduction assay. The series is classed as functional. The note with it: BXPC-3, 72 h, read-out: GI.
A short description of series [4]: Growth inhibition of human HEK293 cells at 20 uM incubated for 72 hrs by resazurin dye reduction assay. The series is classed as cell-based. The conditions noted are these: read-out: GI.
Series [5] has as its system BT-474. Nature of the series: Growth inhibition of human BT474 cells at 20 uM incubated for 72 hrs by resazurin dye reduction assay. The series is classed as functional. The conditions noted are these: BT-474, 72 h, read-out: GI.
Series [6] can be described thus: Growth inhibition of human MCF10A cells at 20 uM incubated for 72 hrs by resazurin dye reduction assay. The series is classed as cell-based, MCF-10A. The note with it: read-out: GI.
Series [7] in a line: Growth inhibition of human SU8686 cells at 20 uM incubated for 72 hrs by resazurin dye reduction assay. The series is classed as functional. The conditions noted are these: SU.86.86, 72 h, read-out: GI.
A short description of series [8]: Growth inhibition of human MDA-M cells at 20 uM incubated for 72 hrs by resazurin dye reduction assay. The series is classed as functional. The conditions noted are these: read-out: GI.
Series [9] can be described thus: Toxicity against human MDA-M cells at =<40 uM incubated for 72 hrs by resazurin dye reduction assay. The series is classed as cell-based. In a few lines: (§1)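 Adherent cancer cells seeded according to growth rate, compound exposure 72 h at 37 °C, 5% CO2, highest concentration 40 μM. Resazurin at 600 μM final, 4 h, fluorescence 530/595 nm. % growth inhibition scaled between >10% DMSO or 20 μM puromycin (100%) and 0.4% DMSO (0%). Triplicate. IC50 by variable-slope nonlinear regression on log dose.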

Series [10] has as its system BXPC-3. Nature of the series: Toxicity against human BxPC3 cells at =<40 uM incubated for 72 hrs by resazurin dye reduction assay. The series is classed as cell-based. The conditions noted are these: bxpc-3, 72 h. An outline of the steps: as §1
The subject of series [11] is PANC-1. Nature of the series: Toxicity against human PANC1 cells at =<40 uM incubated for 72 hrs by resazurin dye reduction assay. The series is classed as cell-based. The note with it: panc-1, 72 h. In a few lines: as §1
Series [12] concerns Plasmodium falciparum. Put plainly: Antimalarial activity against chloroquine-resistant Plasmodium falciparum Dd2 assessed as reduction in parasite replication at 40 uM incubated for 72 hrs.
In series [13] the test system is BT-474. Put plainly: Toxicity against human BT474 cells at =<40 uM incubated for 72 hrs by resazurin dye reduction assay. The series is classed as cell-based. The note with it: bt-474, 72 h. In a few lines: as §1
The test system of a further series is MCF-10A. Put plainly: Toxicity against human MCF10A cells at =<40 uM incubated for 72 hrs by resazurin dye reduction assay. The series is classed as cell-based. An outline of the steps:
as §1

For another series, the system named is HEK293. Put plainly: Toxicity against human HEK293 cells at =<40 uM incubated for 72 hrs by resazurin dye reduction assay. The conditions noted are these: hek293, 72 h. The series is classed as cell-based. An outline of the steps:
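HEK293 adherent cells, compound exposure 72 h at 37 °C, 5% CO2, highest concentration 40 μM. Supernatant replaced with 10% Presto Blue in DMEM plus 2 mM glutamax, 3 h, fluorescence 530/595 nm. % inhibition scaled between >10% DMSO or 20 μM puromycin (100%) and 0.4% DMSO (0%). Triplicate. IC50 by variable-slope nonlinear regression.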

Series [14] has as its system Plasmodium falciparum. Nature of the series: Antimalarial activity against chloroquine-sensitive Plasmodium falciparum 3D7 assessed as reduction in parasite replication at 40 uM incubated for 72 hrs.
Series [15] relates to Trypanosoma brucei brucei. Nature of the series: Antitrypanosomal activity against Trypanosoma brucei brucei up to 40 uM incubated for 48 hrs by Alamar Blue assay. The series is classed as functional, organism-based. In a few lines: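 T. b. brucei at 2000 cells/mL in HMI-9 with 10% FCS and penicillin/streptomycin, preincubated 24 h. Compound in DMSO prediluted 1:20 in supplemented DMEM, tested up to 40 μM, 48 h at 37 °C, 5% CO2. Alamar Blue added, 2 h under the same conditions then 22 h RT. Fluorescence ex 535/em 590 nm.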

A short description of series [16]: Toxicity against human SU8686 cells at =<40 uM incubated for 72 hrs by resazurin dye reduction assay. The series is classed as cell-based. The conditions noted are these: su.86.86, 72 h. In a few lines: as §1
Series [17] can be described thus: Selectivity index, ratio of cytotoxicity against human MCF10A cells to IC50 for chloroquine-sensitive Plasmodium falciparum 3D7. The series is classed as toxicity, cell-based, MCF-10A. The conditions noted are these: read-out: Selectivity Index.
The nature of series [18]: Selectivity index, ratio of cytotoxicity against human BT474 cells to IC50 for chloroquine-sensitive Plasmodium falciparum 3D7. The series is classed as toxicity, cell-based, BT-474. The conditions noted are these: read-out: Selectivity Index.
The nature of series [19]: Selectivity index, ratio of cytotoxicity against human SU8686 cells to IC50 for chloroquine-sensitive Plasmodium falciparum 3D7. The series is classed as toxicity, cell-based. The conditions noted are these: read-out: Selectivity Index.
Series [20] can be described thus: Selectivity index, ratio of cytotoxicity against human BxPC3 cells to IC50 for chloroquine-sensitive Plasmodium falciparum 3D7. The series is classed as toxicity, cell-based, BXPC-3. The conditions noted are these: read-out: Selectivity Index.
In series [21] the test system is Plasmodium falciparum. Put plainly: Antimalarial activity against chloroquine-resistant Plasmodium falciparum Dd2 assessed as reduction in parasite replication incubated for 72 hrs. The note with it: Dd2, 72 h.
A short description of series [22]: Selectivity index, ratio of cytotoxicity against human HEK293 cells to IC50 for chloroquine-sensitive Plasmodium falciparum 3D7. The series is classed as toxicity, cell-based. The note with it: read-out: Selectivity Index.
Series [23] can be described thus: Selectivity index, ratio of cytotoxicity against human PANC1 cells to IC50 for chloroquine-sensitive Plasmodium falciparum 3D7. The series is classed as toxicity, cell-based, PANC-1. The conditions noted are these: read-out: Selectivity Index.
Series [24] is described as follows: Selectivity index, ratio of cytotoxicity against human MDA-M cells to IC50 for chloroquine-sensitive Plasmodium falciparum 3D7. The series is classed as toxicity, cell-based. The note with it: read-out: Selectivity Index.

As to `C[C@@H]1CC[C@H]2[C@@H](C)C(=O)O[C@@H]3O[C@@]4(C)CC[C@@H]1[C@]32OO4` [ARTEMISININ], in the series on Plasmodium falciparum [1], the pIC50 was 8.14.
As for `COc1ccc(C[C@H](N)C(=O)N[C@H]2[C@@H](O)[C@H](n3cnc4c(N(C)C)ncnc43)O[C@@H]2CO)cc1` [PUROMYCIN], the inhibition of growth at 20 µM (in the series on PANC-1 [2]; in the series with BXPC-3 [3]; in the series with BT-474 [5]; in series [7]; in series [8]) was 100% each time. Further, the inhibition at 72 h, 20 µM in series [4] and in series [6] was 100% each time. Besides, in the series on Plasmodium falciparum [1], the negative logarithm of the IC50 (pIC50) was 7.05.
Regarding `O=C1c2cccc(O)c2C(=O)c2c(O)cccc21` [DANTHRON], the Activity result (in series [9]; with BXPC-3 [10]; in the series on PANC-1 [11]; in the series on BT-474 [13]; in the series on MCF-10A; in the series with HEK293) was “Non-toxic” each time. In addition, in [16], the Activity entry is “Non-toxic”. Also, the outcome (in the series with Plasmodium falciparum [12]; in the series on Plasmodium falciparum [14]; in series [15]) was inactive.
On to `O=C1c2cccc(O)c2C(=O)c2c1ccc(C1(O)c3cccc(O)c3C(=O)c3c(O)cccc31)c2O` [ALBOPUNCTATONE], for which the Activity entry (in [9]; in the series on BXPC-3 [10]; with PANC-1 [11]; with BT-474 [13]; in the series on MCF-10A; in the series on HEK293) was “Non-toxic” each time. Further, the Activity result in series [16] is “Non-toxic”. For the same molecule, the selectivity ratio in [17], in [18], in series [19], in series [20], in [22] and in series [23] was greater than 9.1 in each case. In addition, the selectivity ratio in series [24] was greater than 9.1. The negative logarithm of the IC50 (pIC50) with Plasmodium falciparum [1] is 5.36; in the series on Plasmodium falciparum [21], 5.28. Also, the result in series [15] was inactive.
